Source: ChEMBL document CHEMBL1143027, “An efficient synthesis of 3-fluoro-5-thio-xylofuranosyl nucleosides of thymine, uracil, and 5-fluorouracil as potential antitumor or/and antiviral agents” (Bioorg Med Chem, 2007)
Several values for one entry are separate records, joined by “and”; a condition that tells them apart may be missing. Equal values may be shown once.

Experiments:
[1] = Cytotoxicity against human H4 cells after 72 hrs; format: cell-based
In short: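 H4 human fetal small intestine cells grown in DMEM with 5% fetal calf serum and L-glutamine (2 mmol/L). Cells were exposed to 3-fold serial dilutions starting at 0.5 mg/mL (DMSO stock, final DMSO <0.1%) at 37 °C for 72 h. Treated (n = 2) vs control (n = 24) wells; CC50 from concentration–effect curve.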

Caco-2 [2] = assay: Cytotoxicity against human Caco-2 cells after 72 hrs; format: functional; conditions: Caco-2, 72 h
In short: (§1)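 Cells grown in DMEM with 5% FCS and L-glutamine, then seeded in 96-well plates. Treated with 3-fold serial dilutions (initial 0.5 mg/mL; DMSO stocks, final DMSO <0.1%) for 72 h at 37 °C. Treated wells (n=2) compared with controls (n=24). CC50 read from the concentration–effect curve.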

[3] = Cytotoxicity against human skin melanoma cells after 72 hrs; format: functional; conditions: Melanoma cell; in short: as §1
MCF7 [4] = assay: Cytotoxicity against human MCF7 cells after 72 hrs; format: functional; conditions: MCF7, 72 h; in short: as §1
H4 [5] = assay: Selectivity index, Ratio of CC50 for human H4 cells to CC50 for human Caco-2 cells; format: functional
In short: (§2)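 Tumor selectivity index: CC50 on normal fetal intestinal H4 cells divided by CC50 on the named tumor line, both from the 72 h crystal violet cytotoxicity assay.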

H4 [6] = assay: Selectivity index, Ratio of CC50 for human H4 cells to CC50 for human skin melanoma cells; format: functional; in short: as §2
MCF7 [7] = assay: Selectivity index, Ratio of CC50 for human H4 cells to CC50 for human MCF7 cells; format: functional; in short: as §2
Caco-2 [8] = assay: Growth inhibition of human Caco-2 cells after 10 days; format: functional, cell-based; conditions: Caco-2, 240 h
In short: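 Caco-2 cells seeded at 10 cells/well in DMEM/10% FBS with 3-fold compound dilutions (initial 0.5 mg/mL), six wells per series. Incubated 10 days at 37 °C in a humidified incubator, then colonies counted. Colony number in treated wells (n=2) compared with controls (n=24). IC50 read from the concentration–effect curve.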

Rotavirus [9] = assay: Antiviral activity against rotavirus RF in human Caco-2 cells after neutralization of virus in solution pre-incubated with compound for 12 hrs before infection; format: functional, organism-based
In short: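 Rotavirus RF (grown on Caco-2 with trypsin, 1.5 TCID50/mL, 100 µL per well) pre-incubated 12 h with 3-fold compound dilutions (initial 0.5 mg/mL) in trypsin-containing DMEM, then added to Caco-2 monolayers at 37 °C, 5% CO2. Infected treated wells (n=6) compared with virus-only wells (n=6). IC50 read from the concentration–effect curve.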

[10] = Selectivity index, Ratio of CC50 for human Caco-2 cells to IC50 for rotavirus RF in human Caco2 cells after neutralization of virus in solution before infection; format: functional
In short: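 Ratio of Caco-2 CC50 (72 h crystal violet assay) to rotavirus IC50 from the 12 h pre-attachment neutralization assay.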

Rotavirus [11] = assay: Antiviral activity against rotavirus RF infected human Caco-2 cells following viral attachment after 72 hrs; format: functional, organism-based; conditions: Caco-2, 72 h
In short: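 Washed Caco-2 monolayers exposed to rotavirus RF (1.5 TCID50/mL) for 1 h at 37 °C, 5% CO2 to allow attachment. Unbound virus washed off with plain DMEM, then 3-fold compound dilutions (initial 0.5 mg/mL) added at once. Infected wells (n=6) compared with virus-only controls (n=6). IC50 read from the curve.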

[12] = Selectivity index, Ratio of CC50 for human Caco-2 cells to IC50 for rotavirus RF infected human Caco2 cells after viral attachment; format: functional
In short: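 Ratio of Caco-2 CC50 (72 h crystal violet assay) to rotavirus IC50 from the post-attachment infectivity assay.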

O=c1[nH]cc(F)c(=O)[nH]1 [FLUOROURACIL]
CC50 at 72 h [1]: 3840 µM | CC50 (Caco-2 [2]): 384 µM | CC50 [3]: 46.1 µM | CC50 (MCF7 [4]): 769 µM | Selectivity index (H4 [5]): 10 | Selectivity index (H4 [6]): 83.4 | Selectivity index (MCF7 [7]): 5 | IC50 (Caco-2 [8]): 1.5 µM

CC(=O)O[C@@H]1[C@@H](F)[C@@H](CSC(C)=O)O[C@H]1n1cc(C)c(=O)[nH]c1=O
IC50 (Rotavirus [9]): 2 µg/mL and 5.55 µM | Ratio CC50/IC50 [10]: 10 | IC50 (Rotavirus [11]): 16.6 µM and 6 µg/mL | Ratio CC50/IC50 [12]: 3.33 | CC50 at 72 h [1]: 139 µM | CC50 (Caco-2 [2]): 55.5 µM | CC50 [3]: 278 µM | CC50 (MCF7 [4]): 278 µM | Selectivity index (H4 [5]): 2.5 | Selectivity index (H4 [6]): 0.5 | Selectivity index (MCF7 [7]): 0.5 | IC50 (Caco-2 [8]): 1.9 µM

CC(=O)O[C@@H]1[C@@H](F)[C@@H](CSC(C)=O)O[C@H]1n1ccc(=O)[nH]c1=O
IC50 (Rotavirus [9]): 6 µg/mL and 17.3 µM | Ratio CC50/IC50 [10]: 3.33 | IC50 (Rotavirus [11]): 17.3 µM and 6 µg/mL | Ratio CC50/IC50 [12]: 3.33 | CC50 at 72 h [1]: 1440 µM | CC50 (Caco-2 [2]): 57.8 µM | CC50 [3]: 17.3 µM | CC50 (MCF7 [4]): 289 µM | Selectivity index (H4 [5]): 25 | Selectivity index (H4 [6]): 83.5 | Selectivity index (MCF7 [7]): 5 | IC50 (Caco-2 [8]): 5.8 µM

CC(=O)O[C@@H]1[C@@H](F)[C@@H](CSC(C)=O)O[C@H]1n1cc(F)c(=O)[nH]c1=O
IC50 (Rotavirus [9]): 6 µg/mL and 16.5 µM | Ratio CC50/IC50 [10]: 3.33 | IC50 (Rotavirus [11]): 16.5 µM and 6 µg/mL | Ratio CC50/IC50 [12]: 3.33 | CC50 at 72 h [1]: 1370 µM | CC50 (Caco-2 [2]): 54.9 µM | CC50 [3]: 16.5 µM | CC50 (MCF7 [4]): 1370 µM | Selectivity index (H4 [5]): 25 | Selectivity index (H4 [6]): 83.2 | Selectivity index (MCF7 [7]): 1 | IC50 (Caco-2 [8]): 16.5 µM

Cc1cn([C@H]2C[C@H](N=[N+]=[N-])[C@@H](CO)O2)c(=O)[nH]c1=O [ZIDOVUDINE]
IC50 (Rotavirus [9]): 20 µg/mL and 74.8 µM | Ratio CC50/IC50 [10]: 0.75 | IC50 (Rotavirus [11]): 22.4 µM and 6 µg/mL | Ratio CC50/IC50 [12]: 2.5
